Experimental data as given in ChEMBL document CHEMBL1156483, “A directed approach for engineering conditional protein stability using biologically silent small molecules” (J Biol Chem, 2007).
pEC50, pKd: −log10 of the molar value. One block for each compound: values may come before it. Calls of active or inactive are those of the source. The rule behind the calls is not given here.

How the values were obtained:
NIH3T3 [1] = test: (§1) Stability of FKBP12 V2A mutant-YFP fusion protein expressed in NIH3T3 cells after 24 hrs by flow cytometry; type: cell-based
Method in brief: (§2)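 Retrovirally transduced NIH3T3 cells stably expressing V2A-YFP, plated at 1 × 10^5 cells/well and dosed with 3-fold dilutions (10 µM to 1 nM, or 10 µM to 300 nM) for 24 h. Cells trypsinized, resuspended in PBS, YFP read by flow cytometry (10,000 events). Average MFI ±SEM relative to F36V protein; EC50 from dose curve.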

[2] = Displacement of fluorescein-SLF from FKBP12 F36V mutant by fluorescence polarization assay
NIH3T3 [3] = test: Prevention of proteasome mediated degradation of FKBP12-YFP fusion protein expressed in mouse NIH3T3 cells at 10 uM
NIH3T3 [4] = test: Stability of FKBP12 V2A mutant-N terminus of YFP fusion protein expressed in NIH3T3 cells assessed as mean fluorescence intensity at 1 uM after 24 hrs by flow cytometry relative to FKBP12 F36V mutant; type: cell-based
Method in brief: (§3)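 FKBP mutants (all carrying F36V) fused to the N- or C-terminus of YFP and stably transduced into NIH3T3 cells by MMLV retrovirus (clonally mixed populations). Cells split, mock-treated or given 1 µM for 24 h. YFP read by flow cytometry, 10,000 events. MFI normalized to parent F36V-YFP cells given 1 µM; mean of three experiments ±SEM.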

[5] = as §1; type: cell-based; method in brief: as §2
[6] = Displacement of fluorescein-SLF from FKBP12 F36V mutant-GST fusion protein by fluorescence polarization assay
[7] = Displacement of fluorescein-SLF from FKBP12 V2A mutant-GST fusion protein by fluorescence polarization assay
[8] = Displacement of fluorescein-SLF from FKBP12 L50A mutant-GST fusion protein by fluorescence polarization assay
[9] = Displacement of fluorescein-SLF from FKBP12 L106A mutant-GST fusion protein by fluorescence polarization assay
NIH3T3 [10] = test: Stability of FKBP12 F36V mutant-N terminus of YFP fusion protein expressed in NIH3T3 cells assessed as mean fluorescence intensity at 1 uM after 24 hrs by flow cytometry; type: cell-based; method in brief: as §3
NIH3T3 [11] = test: Stability of FKBP12 V2A mutant-N terminus of YFP fusion protein expressed in NIH3T3 cells assessed as mean fluorescence intensity at 1 uM after 24 hrs by flow cytometry; type: cell-based; method in brief: as §3
NIH3T3 [12] = test: Stability of FKBP12 L50A mutant-N terminus of YFP fusion protein expressed in NIH3T3 cells assessed as mean fluorescence intensity at 1 uM after 24 hrs by flow cytometry; type: cell-based; method in brief: as §3
NIH3T3 [13] = test: Stability of FKBP12 L106A mutant-N terminus of YFP fusion protein expressed in NIH3T3 cells assessed as mean fluorescence intensity at 1 uM after 24 hrs by flow cytometry; type: cell-based; method in brief: as §3
NIH3T3 [14] = test: Stability of FKBP12 F36V mutant-C terminus of YFP fusion protein expressed in NIH3T3 cells assessed as mean fluorescence intensity at 1 uM after 24 hrs by flow cytometry; type: cell-based; method in brief: as §3
NIH3T3 [15] = test: Stability of FKBP12 V2A mutant-C terminus of YFP fusion protein expressed in NIH3T3 cells assessed as mean fluorescence intensity at 1 uM after 24 hrs by flow cytometry; type: cell-based; method in brief: as §3
NIH3T3 [16] = test: Stability of FKBP12 L50A mutant-C terminus of YFP fusion protein expressed in NIH3T3 cells assessed as mean fluorescence intensity at 1 uM after 24 hrs by flow cytometry; type: cell-based; method in brief: as §3
NIH3T3 [17] = test: Stability of FKBP12 L106A mutant-C terminus of YFP fusion protein expressed in NIH3T3 cells assessed as mean fluorescence intensity at 1 uM after 24 hrs by flow cytometry; type: cell-based; method in brief: as §3
NIH3T3 [18] = test: Stability of FKBP12 V4A mutant-N terminus of YFP fusion protein expressed in NIH3T3 cells assessed as mean fluorescence intensity at 1 uM after 24 hrs by flow cytometry relative to FKBP12 F36V mutant; type: cell-based; method in brief: as §3
NIH3T3 [19] = test: Stability of FKBP12 17V mutant-N terminus of YFP fusion protein expressed in NIH3T3 cells assessed as mean fluorescence intensity at 1 uM after 24 hrs by flow cytometry relative to FKBP12 F36V mutant; type: cell-based; method in brief: as §3
NIH3T3 [20] = test: Stability of FKBP12 V2A/V4A mutant-N terminus of YFP fusion protein expressed in NIH3T3 cells assessed as mean fluorescence intensity at 1 uM after 24 hrs by flow cytometry relative to FKBP12 F36V mutant; type: cell-based; method in brief: as §3
NIH3T3 [21] = test: Stability of FKBP12 V2A/17V mutant-N terminus of YFP fusion protein expressed in NIH3T3 cells assessed as mean fluorescence intensity at 1 uM after 24 hrs by flow cytometry relative to FKBP12 F36V mutant; type: cell-based; method in brief: as §3
NIH3T3 [22] = test: Stability of FKBP12 V4A/17V mutant-N terminus of YFP fusion protein expressed in NIH3T3 cells assessed as mean fluorescence intensity at 1 uM after 24 hrs by flow cytometry relative to FKBP12 F36V mutant; type: cell-based; method in brief: as §3
NIH3T3 [23] = test: Stability of FKBP12 V2A/V4A/17V mutant-N terminus of YFP fusion protein expressed in NIH3T3 cells assessed as mean fluorescence intensity at 1 uM after 24 hrs by flow cytometry relative to FKBP12 F36V mutant; type: cell-based; method in brief: as §3
NIH3T3 [24] = test: Stability of FKBP12 V2A mutant-firefly luciferase fusion protein expressed in NIH3T3 cells assessed as rescue of luminescence at 1 or 10 uM after 24 hrs by dual luciferase reporter assay; type: cell-based
NIH3T3 [25] = test: Effect on Epb4.1l2 mRNA level in mouse NIH3T3 cells at 1 uM after 24 hrs by microarray analysis relative to control; type: functional
Method in brief: (§4)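 NIH3T3 cells, in triplicate, mock-treated or treated with 10 nM, 100 nM or 1 µM for 24 h. Total RNA hybridized to MEEBO oligonucleotide arrays. Differentially expressed genes identified by unpaired two-class SAM against mock-treated samples, FDR ≤27.5%. Fold change reported.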

NIH3T3 [26] = test: Effect on Csnkle mRNA level in mouse NIH3T3 cells at 1 uM after 24 hrs by microarray analysis relative to control; type: functional; method in brief: as §4
NIH3T3 [27] = test: Effect on Tcfe3 mRNA level in mouse NIH3T3 cells at 1 uM after 24 hrs by microarray analysis relative to control; type: functional; method in brief: as §4
NIH3T3 [28] = test: Effect on MtCrVgp3 mRNA level in mouse NIH3T3 cells at 10 nM after 24 hrs by microarray analysis relative to control; type: functional; details: in the assay text read “at 1 uM” for “at 10 nM”; method in brief: as §4
NIH3T3 [29] = test: Effect on 4930422M22Rik mRNA level in mouse NIH3T3 cells at 10 nM after 24 hrs by microarray analysis relative to control; type: functional; method in brief: as §4
NIH3T3 [30] = test: Effect on A430110N23 mRNA level in mouse NIH3T3 cells at 10 nM after 24 hrs by microarray analysis relative to control; type: functional; method in brief: as §4
NIH3T3 [31] = test: Effect on Ptpn1 mRNA level in mouse NIH3T3 cells at 10 nM after 24 hrs by microarray analysis relative to control; type: functional; method in brief: as §4
NIH3T3 [32] = test: Effect on Npas4 mRNA level in mouse NIH3T3 cells at 10 nM after 24 hrs by microarray analysis relative to control; type: functional; method in brief: as §4
NIH3T3 [33] = test: Effect on Shkbp1 mRNA level in mouse NIH3T3 cells at 10 nM after 24 hrs by microarray analysis relative to control; type: functional; method in brief: as §4

SMILES: CC[C@H](C(=O)N1CCCC[C@H]1C(=O)O[C@H](CCc1ccc(OC)c(OC)c1)c1cccc(OCC(=O)NCC(C)(C)N)c1)c1cc(OC)c(OC)c(OC)c1
Activity (NIH3T3 [1]): Active | pKd [2]: 9.05

SMILES: CC(=O)N[C@@H](CSC(=O)[C@]1([C@@H](O)C(C)C)NC(=O)[C@H](C)[C@@H]1O)C(=O)O
Activity (NIH3T3 [3]): Active

SMILES: CC[C@H](C(=O)N1CCCC[C@H]1C(=O)O[C@H](CCc1ccc(OC)c(OC)c1)c1cccc(OCC(=O)OCCn2ccnn2)c1)c1cc(OC)c(OC)c(OC)c1
Activity (NIH3T3 [1]): Active | pKd [2]: 9.15

The remaining compounds from weak to strong by pKd [2], led by results:

pKd [2]: 9.40
SMILES: CC[C@H](C(=O)N1CCCC[C@H]1C(=O)O[C@H](CCc1ccc(OC)c(OC)c1)c1cccc(OCC(=O)O)c1)c1cc(OC)c(OC)c(OC)c1
Activity (NIH3T3 [1]): Active

pEC50 [5]: 7.22 | pKd [2]: 9.40 | pKd [6]: 8.70 | pKd [7]: 8.40 | pKd [8]: 8.52 | pKd [9]: 8.70
SMILES: CC[C@H](C(=O)N1CCCC[C@H]1C(=O)O[C@H](CCc1ccc(OC)c(OC)c1)c1cccc(OCCN2CCOCC2)c1)c1cc(OC)c(OC)c(OC)c1
Activity (NIH3T3 [4]): Active | Stability (NIH3T3 [10]): Stable | Stability (NIH3T3 [11]): Stable | Stability (NIH3T3 [12]): Stable | Stability (NIH3T3 [13]): Stable | Activity (NIH3T3 [14]): inactive | Activity (NIH3T3 [15]): inactive | Activity (NIH3T3 [16]): inactive | Activity (NIH3T3 [17]): inactive | Activity (NIH3T3 [18]): Active | Activity (NIH3T3 [19]): Active | Activity (NIH3T3 [20]): Active | Activity (NIH3T3 [21]): Active | Activity (NIH3T3 [22]): Active | Activity (NIH3T3 [23]): Active | Activity (NIH3T3 [24]): Dose-dependent effect | fold change (FC) (NIH3T3 [25]): 2.2 | fold change (FC) (NIH3T3 [26]): 2.7 | fold change (FC) (NIH3T3 [27]): 1.9 | fold change (FC) (NIH3T3 [28]): -11.3 | fold change (FC) (NIH3T3 [29]): -2.2 | fold change (FC) (NIH3T3 [30]): -2.1 | fold change (FC) (NIH3T3 [31]): -1.7 | fold change (FC) (NIH3T3 [32]): -1.7 | fold change (FC) (NIH3T3 [33]): -2.3
